Experimental data from different studies.
Lines come from different studies, so protocols differ.
DRD3: D(3) dopamine receptor (DRD3, Homo sapiens, UniProt P35462)
MDM4: Protein Mdm4 (MDM4, Homo sapiens, UniProt O15151)
GLP1R: Glucagon-like peptide 1 receptor (GLP1R, Homo sapiens, UniProt P43220)

With `CCCC[C@@H](NC(=O)[C@@H](N)Cc1ccc(O)cc1)C(=O)NCC(=O)N[C@@H](Cc1ccc(F)cc1)C(=O)N(C)CCC[C@@]1(c2ccc(F)cc2)OCc2cc(C#N)ccc21` the Ki was 4300 nM (DRD3; ligand displacement, radioligand).
`CC(C)[C@@H]1NC(=O)[C@H](CO)NC(=O)[C@H](CO)NC(=O)[C@H](CO)N(C)C(=O)[C@H](CC(=O)O)NC(=O)[C@H](CO)NC(=O)[C@H](Cc2ccccc2)NC(=O)CSC[C@@H](C(=O)NCC(N)=O)NC(=O)[C@H](CC(N)=O)NC(=O)[C@H](CCCNC(=N)N)NC(=O)[C@H](Cc2ccc(-c3ccccc3)cc2)NC(=O)[C@H](Cc2ccc(-c3ccccc3)cc2)NC(=O)[C@H](CC(N)=O)NC(=O)[C@@H]2CCCN2C1=O` has an IC50 of 835 nM (MDM4; ligand displacement, TR-FRET).
`CC[C@H](C)[C@H](NC(=O)[C@H](CC(=O)O)NC(=O)[C@H](CC(N)=O)NC(=O)[C@@H](NC(=O)[C@H](Cc1ccccc1)NC(=O)[C@H](CO)NC(=O)CNC(=O)[C@H](CC(=O)O)NC(=O)[C@H](C)NC(=O)[C@@H](N)Cc1c[nH]cn1)[C@@H](C)O)C(=O)N[C@@H](CC(N)=O)C(=O)N[C@@H](CCCCN)C(=O)N[C@H](C(=O)N[C@@H](CC(C)C)C(=O)N[C@@H](CC(=O)O)C(=O)N[C@H](C(=O)N[C@H](C(=O)N[C@@H](C)C(=O)N[C@@H](C)C(=O)N[C@@H](CCC(N)=O)C(=O)N[C@@H](CCC(=O)O)C(=O)N[C@@H](Cc1ccccc1)C(=O)N[C@@H](CC(C)C)C(=O)N[C@@H](CC(=O)O)C(=O)N[C@@H](Cc1c[nH]c2ccccc12)C(=O)N[C@H](C(=O)N[C@H](C(=O)N[C@@H](CC(N)=O)C(=O)N[C@H](C(=O)N[C@@H](CCC(N)=O)C(=O)N[C@H](C(=O)N[C@H](C(=O)N[C@@H](CCC(=O)O)C(=O)O)[C@@H](C)O)C(C)C)[C@@H](C)O)[C@@H](C)CC)C(C)C)[C@@H](C)CC)[C@@H](C)CC)C(C)C` has an EC50 of 29.9 nM (GLP1R; reporter gene, agonist, luciferase).
`O=C(O[C@@H]1Cc2c(O)cc(O)cc2O[C@@H]1c1cc(O)c(O)c(O)c1)c1cc(O)c(O)c(O)c1` has a Ki of 5930 nM (Maltase-glucoamylase (Homo sapiens, UniProt O43451); enzyme activity, inhibitor).
With `CC(C)[C@@H]1NC(=O)[C@H](CO)NC(=O)[C@H](CO)NC(=O)[C@H](CO)N(C)C(=O)[C@H](CC(=O)O)NC(=O)[C@H](CO)NC(=O)[C@H](Cc2ccccc2)NC(=O)CSC[C@@H](C(=O)NCC(N)=O)NC(=O)[C@H](CC(N)=O)NC(=O)[C@H](CCCNC(=N)N)NC(=O)[C@H](C)NC(=O)[C@H](Cc2ccc(-c3ccccc3)cc2)NC(=O)[C@H](CC(N)=O)NC(=O)[C@@H]2CCCN2C1=O` the Ki was > 8880 nM (MDM4; ligand displacement, TR-FRET).
`CO/N=C1\C[C@]2(C[C@@H]3C[C@@H](C/C=C(\C)C[C@@H](C)/C=C/C=C4\CO[C@@H]5[C@H](O)C(C)=C[C@@H](C(=O)O3)[C@]45O)O2)O[C@H](/C(C)=C/C(C)C)[C@H]1C` has an IC50 of 44100 nM (Nuclear receptor subfamily 1 group I member 3 (Homo sapiens, UniProt Q14994); reporter gene, antagonist).
`c1cc[c]([Sn]([c]2ccccc2)[c]2ccccc2)cc1` gave an EC50 of 20 nM (Peroxisome proliferator-activated receptor gamma (PPARG, Homo sapiens, UniProt P37231); reporter gene, agonist, luciferase).
For `CCN(CC)c1ccc(/C=N/NC(=O)c2ccc(O)cc2)cc1`, the IC50 was 100 nM (Protein smoothened (SMO, Homo sapiens, UniProt Q99835); ligand displacement).
The EC50 of `CC[C@H](C)[C@H](NC(=O)[C@H](CC(C)C)NC(=O)[C@H](Cc1c[nH]c2ccccc12)NC(=O)[C@H](CC(=O)O)NC(=O)[C@@H](NC(=O)[C@H](Cc1ccccc1)NC(=O)[C@H](CCC(=O)O)NC(=O)[C@H](CCCCN)NC(=O)[C@H](C)NC(=O)[C@H](C)NC(=O)[C@H](CCCCN)NC(=O)[C@H](CCC(=O)O)NC(=O)[C@H](CC(=O)O)NC(=O)[C@H](CC(C)C)NC(=O)[C@H](Cc1c[nH]cn1)NC(=O)[C@H](CCC(N)=O)NC(=O)[C@@H](NC(=O)[C@@H](NC(=O)[C@H](CC(=O)O)NC(=O)[C@H](CO)NC(=O)[C@@H](NC(=O)[C@H](Cc1ccccc1)NC(=O)[C@@H](NC(=O)CNC(=O)[C@H](CCC(=O)O)NC(=O)[C@H](C)NC(=O)[C@@H](N)Cc1c[nH]cn1)[C@@H](C)O)[C@@H](C)O)C(C)C)[C@@H](C)O)[C@@H](C)CC)C(=O)N[C@@H](CC(N)=O)C(=O)NCC(=O)NCC(=O)N1CCC[C@H]1C(=O)O` is reported as 0.449 nM (GLP1R; reporter gene, agonist, luciferase).
The EC50 of `C[C@H](N)Cn1ncc2ccc3c(c21)CCCO3` is reported as 15.7 nM (5-hydroxytryptamine receptor 2C (Rattus norvegicus, UniProt P08909); calcium signal, agonist).
With `CC[C@H](C)[C@H](NC(=O)[C@H](Cc1ccccc1)NC(=O)[C@H](CCC(=O)O)NC(=O)[C@H](CCCCN)NC(=O)[C@H](C)NC(=O)[C@H](C)NC(=O)[C@H](CCC(N)=O)NC(=O)CNC(=O)[C@H](CCC(=O)O)NC(=O)[C@H](CC(C)C)NC(=O)[C@H](Cc1ccc(O)cc1)NC(=O)[C@H](CO)NC(=O)[C@@H](NC(=O)[C@@H](NC(=O)[C@H](CC(=O)O)NC(=O)[C@H](CO)NC(=O)[C@@H](NC(=O)[C@H](Cc1ccc(O)cc1)NC(=O)[C@@H](NC(=O)CNC(=O)[C@H](CCC(=O)O)NC(=O)[C@H](C)NC(=O)[C@@H](N)Cc1c[nH]cn1)[C@@H](C)O)[C@@H](C)O)[C@@H](C)CC)[C@@H](C)O)C(=O)N[C@@H](C)C(=O)N[C@@H](Cc1c[nH]c2ccccc12)C(=O)N[C@@H](CC(C)C)C(=O)N[C@H](C(=O)N[C@@H](CC(N)=O)C(=O)NCC(=O)N[C@@H](CCCNC(=N)N)C(=O)NCC(=O)O)C(C)C` the EC50 was 0.863 nM (GLP1R; reporter gene, agonist, luciferase).
With `C[C@@H](NC(=O)[C@@H](N)Cc1ccc(O)cc1)C(=O)NCC(=O)N[C@@H](Cc1ccccc1)C(=O)N(C)CCC[C@@]1(c2ccc(F)cc2)OCc2cc(C#N)ccc21` the Ki was > 10000 nM (DRD3; ligand displacement, radioligand).
`CC(C)(O)[C@@H](Nc1nc(Cl)nc2c1ncn2[C@H]1[C@H](O)[C@H](O)[C@]2(CO)C[C@H]12)C1CC1` has a Ki of 1350 nM (DRD3; ligand displacement, radioligand).
`CC(CCc1ccccc1)NC(C)C(O)c1ccc(O)cc1` (stereo not shown) has an IC50 of 1290 nM (DRD3; ligand displacement, radioligand).
With `C/C(N)=N\C(=N/S(=O)(=O)c1ccc(C(F)(F)F)cc1)N1C[C@H](c2ccccc2)C(c2ccc(Cl)cc2)=N1` the Ki was 2.3 nM (Cannabinoid receptor 1 (Cnr1, Mus musculus, UniProt P47746); ligand displacement, radioligand; cell membranes).
`CC[C@H](C)[C@H](NC(=O)[C@H](CO)NC(=O)[C@H](CC(=O)O)NC(=O)[C@H](CC(C)C)NC(=O)[C@@H](NC(=O)[C@H](CCCCN)NC(=O)[C@H](CC(N)=O)NC(=O)[C@@H](NC(=O)[C@H](CC(=O)O)NC(=O)[C@H](CO)NC(=O)[C@@H](NC(=O)[C@H](Cc1ccccc1)NC(=O)[C@H](CO)NC(=O)CNC(=O)[C@H](CC(=O)O)NC(=O)[C@@H](NC(=O)[C@@H](N)Cc1c[nH]cn1)C(C)C)[C@@H](C)O)C(C)C)C(C)C)C(=O)N[C@@H](C)C(=O)N[C@@H](C)C(=O)N[C@@H](CCCCN)C(=O)N[C@@H](CCC(=O)O)C(=O)N[C@@H](Cc1ccc(O)cc1)C(=O)N[C@@H](CC(C)C)C(=O)N[C@@H](CCC(N)=O)C(=O)N[C@@H](Cc1c[nH]c2ccccc12)C(=O)N[C@H](C(=O)N[C@@H](CCSC)C(=O)N[C@@H](CC(N)=O)C(=O)N[C@@H](CO)C(=O)N[C@@H](CCCCN)C(=O)N[C@@H](C)C(=O)N[C@@H](CO)C(=O)NCC(=O)O)C(C)C` gave an EC50 of 3.64 nM (GLP1R; reporter gene, agonist, luciferase).
The IC50 of `CC(CCc1ccc(O)cc1)NCCc1ccc(O)c(O)c1` (stereo not shown) is reported as 530 nM (DRD3; ligand displacement, radioligand).
For `CC(C)[C@@H](Nc1nc(Cl)nc2c1ncn2[C@H]1[C@H](O)[C@H](O)[C@]2(CN)C[C@H]12)C1CC1`, the Ki was 3470 nM (DRD3; ligand displacement, radioligand).
`CN(C)CCCN1c2ccccc2Sc2ccccc21` has an IC50 of 75 nM (DRD3; ligand displacement, radioligand).
`Cc1cccc(-c2ccnc3c(C(N)=O)cnn23)c1` gave an IC50 of 67 nM (Toll-like receptor 8 (TLR8, Homo sapiens, UniProt Q9NR97); reporter gene).
For `CSCC[C@H](NC(=O)[C@H](CCC(=O)O)NC(=O)[C@@H]1CCCN1C(=O)[C@@H](NC(=O)[C@@H]1CCCN1)[C@@H](C)O)C(=O)N[C@@H](CCCNC(=N)N)C(=O)N[C@@H](CCC(=O)O)C(=O)N[C@@H](CCCCN)C(=O)N[C@@H](CC(C)C)C(=O)N[C@H]1CSSC[C@@H]2NC(=O)[C@@H](NC(=O)[C@H](CC(C)C)NC(=O)[C@@H](NC(=O)[C@H](CCC(N)=O)NC(=O)[C@H](CC(C)C)NC(=O)[C@H](CC(=O)O)NC(=O)[C@@H]3CCC(=O)N3)[C@@H](C)O)CSSC[C@H](NC(=O)CNC(=O)[C@H](CO)NC(=O)[C@H](CC(C)C)NC2=O)C(=O)N[C@@H]([C@@H](C)O)C(=O)N[C@@H](CCC(N)=O)C(=O)N[C@@H](CCC(N)=O)C(=O)N[C@@H](CC(=O)O)C(=O)N[C@@H](CC(C)C)C(=O)N[C@@H](CC(C)C)C(=O)N[C@@H]([C@@H](C)O)C(=O)N[C@@H](CC(C)C)C(=O)N[C@H](C(=O)N2CCC[C@H]2C(=O)N[C@@H](Cc2ccc(O)cc2)C(=O)O)CSSC[C@@H](C(=O)NCC(=O)NCC(=O)N2CCC[C@H]2C(=O)N[C@@H](CCCNC(=N)N)C(=O)N[C@@H](Cc2c[nH]c3ccccc23)C(=O)N[C@@H](CO)C(=O)N[C@H](C(=O)N[C@@H](CCC(=O)O)C(=O)N[C@@H](C)C(=O)O)[C@@H](C)O)NC(=O)[C@H](C(C)C)NC(=O)[C@H](CCCNC(=N)N)NC(=O)[C@H](C(C)C)NC(=O)[C@H](CC(C)C)NC(=O)[C@H](C)NC(=O)[C@H](CCCNC(=N)N)NC(=O)[C@H](C(C)C)NC(=O)[C@H](Cc2ccccc2)NC(=O)[C@H](Cc2c[nH]cn2)NC(=O)[C@H](Cc2c[nH]cn2)NC(=O)CNC1=O`, the Ki was 3.63 nM (Relaxin receptor 2 (RXFP2, Homo sapiens, UniProt Q8WXD0); ligand displacement in cells).
With `CCCc1cc2cc(-n3nc(C)c4c3CC(C)(C)CC4=O)cc(N[C@H]3CC[C@H](O)CC3)c2c(=O)[nH]1` the IC50 was > 50000 nM (Heat shock protein 75 kDa, mitochondrial (TRAP1, Homo sapiens, UniProt Q12931); ligand displacement, FP).
